Reference: BindingDB's records for doi:10.1021/jm00104a019 (Searle Research & Development, 1993)
Where a SMILES comes first, the peptide text is derived from it.

target: Integrin alpha-IIb/beta-3 (Homo sapiens, UniProt P08514+P05106); assay: Inhibition of platelet aggregation (PRP)
Outline: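 Aggregation of platelets in platelet-rich plasma was induced with ADP, and inhibition of this aggregation was measured.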

Chain of Integrin alpha-IIb/beta-3 (P05106 27-788 limits assumed): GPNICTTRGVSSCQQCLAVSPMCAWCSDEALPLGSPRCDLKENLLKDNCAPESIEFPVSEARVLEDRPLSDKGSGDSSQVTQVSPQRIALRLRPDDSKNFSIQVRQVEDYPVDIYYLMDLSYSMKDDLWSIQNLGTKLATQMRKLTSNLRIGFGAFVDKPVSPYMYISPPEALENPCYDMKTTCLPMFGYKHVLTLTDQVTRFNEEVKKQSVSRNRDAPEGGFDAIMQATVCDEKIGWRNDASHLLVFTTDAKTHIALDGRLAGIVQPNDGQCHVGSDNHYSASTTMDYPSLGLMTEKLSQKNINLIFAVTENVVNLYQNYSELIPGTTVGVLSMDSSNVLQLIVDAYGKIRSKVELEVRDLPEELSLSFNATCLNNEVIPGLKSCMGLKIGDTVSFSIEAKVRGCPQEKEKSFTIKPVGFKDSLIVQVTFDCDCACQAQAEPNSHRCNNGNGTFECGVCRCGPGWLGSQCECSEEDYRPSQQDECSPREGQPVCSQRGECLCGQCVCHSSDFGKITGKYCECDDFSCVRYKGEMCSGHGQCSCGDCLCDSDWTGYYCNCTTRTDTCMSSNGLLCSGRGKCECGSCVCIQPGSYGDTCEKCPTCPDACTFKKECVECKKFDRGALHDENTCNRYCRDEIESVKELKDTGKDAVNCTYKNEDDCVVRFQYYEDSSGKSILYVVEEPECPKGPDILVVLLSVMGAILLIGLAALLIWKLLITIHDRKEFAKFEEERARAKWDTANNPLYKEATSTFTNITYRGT
Chain of Integrin alpha-IIb/beta-3 (P08514 32-887 limits assumed): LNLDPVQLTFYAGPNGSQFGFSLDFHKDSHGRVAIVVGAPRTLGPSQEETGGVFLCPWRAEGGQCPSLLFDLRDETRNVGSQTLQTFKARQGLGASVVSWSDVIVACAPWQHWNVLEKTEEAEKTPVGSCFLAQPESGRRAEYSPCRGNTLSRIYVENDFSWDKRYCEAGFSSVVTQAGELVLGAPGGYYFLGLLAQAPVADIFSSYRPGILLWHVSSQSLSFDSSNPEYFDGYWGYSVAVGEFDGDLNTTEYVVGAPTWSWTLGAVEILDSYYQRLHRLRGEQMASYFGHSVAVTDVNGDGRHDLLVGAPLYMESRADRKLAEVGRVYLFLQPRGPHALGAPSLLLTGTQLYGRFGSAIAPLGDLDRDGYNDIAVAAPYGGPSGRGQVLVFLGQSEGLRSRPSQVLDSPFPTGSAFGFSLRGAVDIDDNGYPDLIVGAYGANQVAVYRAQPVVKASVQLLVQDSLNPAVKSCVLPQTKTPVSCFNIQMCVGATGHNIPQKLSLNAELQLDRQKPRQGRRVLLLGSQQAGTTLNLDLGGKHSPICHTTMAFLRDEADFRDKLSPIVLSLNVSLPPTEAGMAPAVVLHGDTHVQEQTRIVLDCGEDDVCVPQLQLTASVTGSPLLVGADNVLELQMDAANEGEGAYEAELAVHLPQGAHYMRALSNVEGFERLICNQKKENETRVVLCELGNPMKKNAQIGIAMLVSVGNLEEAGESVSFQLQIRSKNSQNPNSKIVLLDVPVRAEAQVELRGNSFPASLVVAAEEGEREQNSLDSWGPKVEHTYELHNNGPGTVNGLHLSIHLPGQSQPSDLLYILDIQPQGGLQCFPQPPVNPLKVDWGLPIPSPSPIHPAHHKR
Chain of Integrin alpha-IIb/beta-3 (P08514 891-1039 limits assumed): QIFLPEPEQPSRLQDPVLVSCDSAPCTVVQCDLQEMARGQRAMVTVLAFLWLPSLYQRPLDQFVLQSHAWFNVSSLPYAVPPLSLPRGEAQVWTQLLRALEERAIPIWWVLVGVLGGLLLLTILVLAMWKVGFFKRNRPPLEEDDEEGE

IC50 [µM] | Structure (SMILES)
4 | N=C(N)NCCCCCCCC(=O)N[C@@H](CC(=O)O)C(=O)N[C@@H](Cc1ccccc1)c1nnn[nH]1
60 | N=C(N)NCCCCCCCC(=O)N[C@@H](CC(=O)O)C(=O)NCCc1ccccc1
40 | NC(N)=NCCC[C@H](N)C(=O)NCC(=O)N[C@@H](CC(=O)O)C(=O)N[C@@H](Cc1ccccc1)C(=O)O (H-RGDF-OH)
1.6 | N=C(N)NCCCCCCCC(=O)N[C@@H](CC(=O)O)C(=O)N[C@@H](Cc1ccccc1)C(=O)O [N-(1-Carboxy-2-phenyl-ethyl)-3-[8-(diaminomethyl-amino)-octanoylamino]-succinamic acid]
